From ChEMBL document CHEMBL1151814, “Ambuic acid and torreyanic acid derivatives from the endolichenic fungus Pestalotiopsis sp” (J Nat Prod, 2009) come the findings set out here.

Common to all, as to format: functional, organism-based
One test relates to Staphylococcus aureus. The test is described as follows: Antibacterial activity against Staphylococcus aureus ATCC 6538 after 24 hrs by NCCLS method. The note with it: ATCC 6538, 24 h. The method, boiled down: (§1)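 Bacteria grown on Mueller-Hinton agar; inoculum from broth culture at 37 °C for 24 h, final suspension 10^6 cells/mL in MHB. Serial dilutions from 10 mg/mL DMSO stock, tested in triplicate per NCCLS recommendations. Absorbance read at 595 nm after incubation. Inhibition rate plotted against concentration to give IC50. Controls were antimicrobial peptide AMP and streptomycin.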

The next test relates to Streptococcus pneumoniae. In words: Antibacterial activity against Streptococcus pneumoniae CGMCC 1.1692 after 24 hrs by NCCLS method. The note with it: CGMCC 1.1692, 24 h. The procedure, abridged: as §1
A further test has as its system Escherichia coli. The test is described as follows: Antibacterial activity against Escherichia coli CGMCC 1.2340 after 24 hrs by NCCLS method. The note with it: CGMCC 1.2340, 24 h. The procedure, abridged:
as §1

For the next test, the system named is Candida albicans. In words: Antifungal activity against Candida albicans ATCC 10231 after 48 hrs by NCCLS method. The note with it: ATCC 10231, 48 h. The procedure, abridged: (§2)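 Yeasts grown on Sabouraud dextrose agar; inoculum from broth culture at 28 °C for 48 h, final suspension 10^5 cells/mL in SDB. Serial dilutions from 10 mg/mL DMSO stock in triplicate per NCCLS. A595 read after incubation; IC50 derived from inhibition rate versus concentration plot. Fluconazole served as positive control.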

The test system of a further test is Geotrichum candidum. The test is described as follows: Antifungal activity against Geotrichum candidum AS2.498 after 48 hrs by NCCLS method. The note with it: AS2.498, 48 h. The procedure, abridged:
as §2

Another test relates to Aspergillus fumigatus. In words: Antifungal activity against Aspergillus fumigatus ATCC 10894 after 48 hrs by NCCLS method. The method, boiled down:
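Mould grown on potato dextrose agar; inoculum from broth culture at 28 °C for 48 h, final 10^4 mycelial fragments/mL in PDB. Compounds serially diluted from 10 mg/mL DMSO stock, triplicate wells per NCCLS. Absorbance at 595 nm after incubation; IC50 from inhibition rate plotted versus concentration. Fluconazole positive control.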

Calls of active or inactive are those of the source. The rule behind the calls is not given here. Bounds are passed on as bounds.

Take `CCCCCC1O[C@H]2C3=C(C(=O)[C@@]4(C/C=C(\C)C(=O)O)OC4[C@H]3O)C1C1C(CCCCC)OC=C3C(=O)C4O[C@]4(C/C=C(\C)C(=O)O)C(=O)C312` (stereo not given in full): the IC50 with Staphylococcus aureus, in the test on Streptococcus pneumoniae, with Escherichia coli, in the test on Candida albicans and in the test on Geotrichum candidum was > 50 µM in each case. The result with Aspergillus fumigatus was inactive.
For `CCCCC/C=C/C1=C(COC(C)=O)[C@@H](O)[C@H]2O[C@@]2(C/C=C(\C)C(=O)O)C1=O`, 27.8 µM corresponded to half-maximal inhibition in the test on Staphylococcus aureus (IC50). Also, in the test with Aspergillus fumigatus, the result was inactive.
For the compound `CCCCC/C=C/C1=C(CO)C(=O)C[C@](O)(C/C=C(\C)C(=O)O)[C@H]1O`, the IC50 in the test on Staphylococcus aureus, in the test with Streptococcus pneumoniae, in the test on Escherichia coli, in the test with Candida albicans and in the test with Geotrichum candidum was > 50 µM in each case. The outcome in the test on Aspergillus fumigatus was inactive.
For `CCC/C=C/C=C/C1=C(CO)[C@@H](O)[C@H]2O[C@@]2(C/C=C(\C)C(=O)O)C1=O`, the IC50 in the test with Staphylococcus aureus, in the test on Streptococcus pneumoniae, with Escherichia coli, with Candida albicans and in the test on Geotrichum candidum was > 50 µM throughout. Moreover, the outcome with Aspergillus fumigatus was inactive.
Regarding `CCCCC/C=C/C1=C2COC(C)(C)O[C@H]2[C@H]2O[C@@]2(C/C=C(\C)C(=O)O)C1=O`, the IC50 with Staphylococcus aureus, with Streptococcus pneumoniae, with Escherichia coli, in the test on Candida albicans and in the test with Geotrichum candidum was > 50 µM throughout. Moreover, in the test on Aspergillus fumigatus, the outcome was inactive.
Take `CCC(=O)CC/C=C/C1=C(CO)[C@@H](O)[C@H]2O[C@@]2(C/C=C(\C)C(=O)O)C1=O`: the IC50 in the test on Staphylococcus aureus, with Streptococcus pneumoniae, in the test with Escherichia coli, in the test with Candida albicans and in the test on Geotrichum candidum was > 50 µM in each case. Moreover, in the test on Aspergillus fumigatus, the result was inactive.
Turning to `CCCCC/C=C/C1=C(CO)[C@H](O)[C@H]2O[C@@]2(C/C=C(\C)C(=O)O)C1=O` [AMBUIC ACID], the IC50 – broadly, the concentration that inhibits the measured activity by half – in the test with Staphylococcus aureus was 43.9 µM. Further, in the test on Aspergillus fumigatus, the outcome was inactive.
Consider `CCCCCCCC1=C(CO)[C@@H](O)[C@H]2O[C@@]2(C/C=C(\C)C(=O)O)C1=O`, for which the IC50 in the test with Staphylococcus aureus, in the test with Streptococcus pneumoniae, in the test with Escherichia coli, in the test with Candida albicans and in the test with Geotrichum candidum was > 50 µM each time. The outcome in the test with Aspergillus fumigatus was inactive.
